How the values were obtained:
P2Y purinoceptor 14 = target: T1, P2Y purinoceptor 14 (Mus musculus, UniProt Q9ESG6); experiment: Antagonist activity at mouse P2Y14 receptor expressed in HEK293 cells assessed as calcium flux by FLIPR assay; type: functional, cell-based
T1 sequence (Q9ESG6 whole entry): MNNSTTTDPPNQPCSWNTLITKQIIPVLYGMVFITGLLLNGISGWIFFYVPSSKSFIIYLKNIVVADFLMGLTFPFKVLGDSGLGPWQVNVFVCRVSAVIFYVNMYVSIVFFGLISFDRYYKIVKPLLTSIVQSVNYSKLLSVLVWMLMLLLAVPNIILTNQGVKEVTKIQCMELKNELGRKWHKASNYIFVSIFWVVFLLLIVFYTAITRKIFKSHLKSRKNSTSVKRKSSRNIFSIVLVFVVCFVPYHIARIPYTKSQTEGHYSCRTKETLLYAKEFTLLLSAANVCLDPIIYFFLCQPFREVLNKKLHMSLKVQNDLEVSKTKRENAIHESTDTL

[1] = Antagonist activity at chimpanzee P2Y14 receptor expressed in HEK293 cells assessed as calcium flux by FLIPR assay; type: functional, cell-based; conditions: Pan troglodytes
[2] = Displacement of [3H]-UDP from chimpanzee P2Y14 receptor expressed in HEK293 cells; type: cell-based, Pan troglodytes
[3] = Metabolic stability in C57BL/6 mouse Hepatocyte assessed as parent compound remaining at 20 uM after 2 hrs; type: ADME, cell-based; conditions: hepatocytes, read-out: Stability
How it was run: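 Hepatocytes were isolated from mouse liver by two-step perfusion with 50 U/mL collagenase. Compound was incubated with the hepatocytes for 2 h, and metabolic stability was read out as the percentage of parent drug remaining.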

[4] = Oral bioavailability in C57BL/6 mouse at 50 mg/kg, po administered in 5% Tween-80; type: ADME, organism-based; conditions: in vivo
How it was run: (§1)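 C57BL/6 mice were dosed orally at 50 mg/kg (one analog at 25 mg/kg) in 5% Tween-80. They were also dosed intravenously at 2 mg/kg in 60% PEG-200. Oral bioavailability, half-life and intrinsic clearance come from these dosings.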

Mus musculus [5] = experiment: Intrinsic clearance in C57BL/6 mouse at 2 mg/kg, iv administered in 60% PEG-200; type: ADME, organism-based; set-up: dose 2 mg/kg, route intravenous; conditions: in vivo; how it was run: as §1
[6] = Half life in C57BL/6 mouse at 50 mg/kg, po and 2 mg/kg, iv; type: ADME, organism-based; conditions: in vivo; how it was run: as §1
[7] = Cmax in C57BL/6 mouse at 50 mg/kg, po administered in 5% Tween-80; type: ADME, organism-based; set-up: dose 50 mg/kg, route oral; conditions: in vivo; how it was run: as §1
Mus musculus [8] = experiment: Drug metabolism in Mrp2 (-/-) mouse assessed as (2S,3S,4S,5R,6S)-6-(7-(4-fluoro-2,6-dimethylbenzyloxy)-4-(thiophen-3-yl)-2-naphthoyloxy)-3,4,5-trihydroxytetrahydro-2H-pyran-2-carboxylic acid recovery in bile at 2 mg/kg, po up to 24 hrs; conditions: in vivo
[9] = Oral bioavailability in C57BL/6 mouse at 25 mg/kg, po administered in 5% Tween-80; type: ADME, organism-based; conditions: in vivo; how it was run: as §1
[10] = Cmax in C57BL/6 mouse at 25 mg/kg, po administered in 5% Tween-80; type: ADME, organism-based; set-up: dose 25 mg/kg, route oral; conditions: in vivo; how it was run: as §1

IC50 (P2Y purinoceptor 14) | IC50 [1] | Ki [2] | remaining at 2 h, 20 µM [3] | bioavailability [4] | CL (Mus musculus [5]) | half-life [6] | Cmax [7] | Activity (Mus musculus [8]) | bioavailability [9] | Cmax [10] | Structure (SMILES)
– | – | 4000 nM | – | – | – | – | – | – | – | – | COc1ccc2c(-c3ccccc3)cc(C(=O)O)cc2c1
4900 nM | 4100 nM | 1500 nM | – | – | – | – | – | – | – | – | O=C(O)c1cc(-c2ccccc2)c2ccc(Oc3ccccc3)cc2c1
> 13000 nM | > 40000 nM | – | – | – | – | – | – | – | – | – | O=C(O)c1ccc(COc2ccc3c(-c4ccccc4)cc(C(=O)O)cc3c2)cc1
190 nM | 91 nM | 29 nM | – | – | – | – | – | – | – | – | O=C(O)c1cc(-c2ccccc2)c2ccc(OCc3c(Cl)cccc3Cl)cc2c1
110 nM | 41 nM | 42 nM | – | – | – | – | – | – | – | – | Cc1cccc(C)c1COc1ccc2c(-c3ccccc3)cc(C(=O)O)cc2c1
2100 nM | 1500 nM | 340 nM | – | – | – | – | – | – | – | – | Cc1cccc(C)c1OCc1ccc2c(-c3ccccc3)cc(C(=O)O)cc2c1
13000 nM | 6500 nM | – | – | – | – | – | – | – | – | – | Cc1cccc(C)c1COc1ccc2ccc(C(=O)O)cc2c1
110 nM | 89 nM | 21 nM | – | – | – | – | – | – | – | – | Cc1cccc(C)c1COc1ccc2c(OCc3ccccc3)cc(C(=O)O)cc2c1
26 nM | 6 nM | 16 nM | – | – | – | – | – | – | – | – | Cc1cccc(C)c1COc1ccc2c(-c3ccsc3)cc(C(=O)O)cc2c1
14 nM | 4 nM | 14 nM | 8% | 12% | 7.1 mL/min/kg | 2.7 h | 23 µM | > 99% | – | – | Cc1cc(F)cc(C)c1COc1ccc2c(-c3ccsc3)cc(C(=O)O)cc2c1
54 nM | 14 nM | 29 nM | 62% | – | 18 mL/min/kg | 1.1 h | – | – | 92% | 18 µM | O=C(O)c1cc(-c2ccsc2)c2ccc(-c3ccc(OC(F)(F)F)cc3)cc2c1
380 nM | 110 nM | 110 nM | 85% | 129% | 3.3 mL/min/kg | 4.3 h | 89 µM | – | – | – | O=C(O)c1cc2cc(-c3ccc(OC(F)(F)F)cc3)ccc2c(-c2ccsc2)c1F
1300 nM | 490 nM | 170 nM | 93% | – | 7.6 mL/min/kg | 13 h | 34 µM | – | – | – | O=C(O)c1cc2cc(-c3ccc(OC(F)(F)F)cc3)ccc2c(-c2ccsc2)c1O
350 nM | 91 nM | 54 nM | 91% | 45% | 1.9 mL/min/kg | 4.1 h | 37 µM | – | – | – | O=C(O)c1cc(-c2cscc2C(O)(C(F)(F)F)C(F)(F)F)c2ccc(-c3ccc(OC(F)(F)F)cc3)cc2c1
– | 86 nM | 32 nM | 16% | 4% | 3.7 mL/min/kg | 3.2 h | 16 µM | – | – | – | CS(=O)(=O)c1cscc1-c1cc(C(=O)O)cc2cc(-c3ccc(OC(F)(F)F)cc3)ccc12
20 nM | 7 nM | 7 nM | – | – | – | – | – | – | – | – | CS(=O)(=O)c1ccc(-c2cc(C(=O)O)cc3cc(-c4ccc(C(F)(F)F)cc4)ccc23)cc1
13 nM | 5 nM | 14 nM | – | – | – | – | – | – | – | – | O=C(O)c1cc(-c2ccc(C(O)C(F)(F)F)cc2)c2ccc(-c3ccc(C(F)(F)F)cc3)cc2c1 (stereo not drawn)
4 nM | 1 nM | 10 nM | – | – | – | – | – | – | – | – | O=C(O)c1cc(-c2ccc([C@@H](O)C(F)(F)F)cc2)c2ccc(-c3ccc(C(F)(F)F)cc3)cc2c1
51 nM | 11 nM | 21 nM | – | – | – | – | – | – | – | – | O=C(O)c1cc(-c2ccc([C@H](O)C(F)(F)F)cc2)c2ccc(-c3ccc(C(F)(F)F)cc3)cc2c1
8 nM | 1 nM | 4 nM | 39% | 67% | 1.6 mL/min/kg | 3 h | 113 µM | – | – | – | O=C(O)c1cc(-c2ccc([C@@H](O)C(F)F)cc2)c2ccc(-c3ccc(C(F)(F)F)cc3)cc2c1

Structure (SMILES) | IC50 (P2Y purinoceptor 14) | IC50 [1] | Ki [2] | remaining at 2 h, 20 µM [3] | bioavailability [4] | CL (Mus musculus [5]) | half-life [6] | Cmax [7] | Activity (Mus musculus [8]) | bioavailability [9] | Cmax [10]
O=C(O)c1cc(-c2ccccc2)c2ccc(OCc3ccccc3)cc2c1 | 3500 nM | 3500 nM | 160 nM | – | – | – | – | – | – | – | –

From ChEMBL document CHEMBL1773017, “The identification of 4,7-disubstituted naphthoic acid derivatives as UDP-competitive antagonists of P2Y14” (Bioorg Med Chem Lett, 2011)
